Diaphorase inh – counter-screen for diaphorase-based assays: diaphorase inhibitors and chemical oxidizers; diaphorase resazurin-to-resorufin fluorescence, NADH, 16 min; bacterial (C. kluyveri) enzyme, not human; inhibition, % at 20 µM; 190,000 tested, 0.69% active; AID 1217;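 active = primary screen inhibition at 20 µM above a set limit, cut at about 50% in these data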;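 also: plate controls were DMSO with full reaction for no effect and wells lacking NADH for full effect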
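Assay system: diaphorase enzyme from Clostridium kluyveri; Input: enzyme working solution with 0.14 U/mL diaphorase; Timing: 16 min at room temperature; Technique: resorufin fluorescence, excitation 544 nm, emission 590 nm; Benchmarks: positive control minus NADH, DMSO neutral control.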
PMI act satM6P – PMI (human) activation, high substrate | activation factor at 20 µM | coupled PMI enzyme assay, resazurin fluorescence, 20 min; active compounds read high; 1 = untreated enzyme, 0 = substrate-free blank | P34949 | 190,000 tested, 0.34% active;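 active = activation factor of 2 or more at 20 µM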
Target sequence (P34949 whole entry, looked up): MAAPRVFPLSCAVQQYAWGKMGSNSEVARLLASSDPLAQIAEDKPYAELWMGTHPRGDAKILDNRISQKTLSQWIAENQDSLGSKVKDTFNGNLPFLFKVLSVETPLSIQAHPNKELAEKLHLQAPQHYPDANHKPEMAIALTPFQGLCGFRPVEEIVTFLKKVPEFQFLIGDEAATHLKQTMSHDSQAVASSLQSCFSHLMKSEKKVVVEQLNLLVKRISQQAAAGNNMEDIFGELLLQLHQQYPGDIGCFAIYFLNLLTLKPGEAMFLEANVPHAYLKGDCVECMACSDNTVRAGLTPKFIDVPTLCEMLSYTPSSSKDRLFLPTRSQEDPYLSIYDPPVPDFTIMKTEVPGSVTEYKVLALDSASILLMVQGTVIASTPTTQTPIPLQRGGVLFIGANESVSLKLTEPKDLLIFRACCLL
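Technique: Diaphorase-driven resazurin-to-resorufin fluorescence, excitation 544, emission 590 nm | Assay system: Human PMI in coupled enzyme assay | Times: Enzyme reaction with compound 20 min at room temperature | Medium: HEPES-buffered pH 7.4 with magnesium and detergent | Reagent: Mannose-6-phosphate 1.0 mM (near-saturating) plus 0.22 mM NADP+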
G6PDH counter – L. mesenteroides G6PDH inhibition counter-screen; inhibition, % at 5 µM; Purified L. mesenteroides G6PDH, diaphorase/resazurin coupled fluorescence, 45 min; AID 1020; 200,000 tested, 0.12% active; in the data active = inhibition above about 50%
PMI activator – activators of human phosphomannose isomerase. 190,000 tested, 0.005% active. AID 1214. purified human PMI, coupled resazurin fluorescence, 20 min; active compounds read high; 1 = vehicle control, 0 substrate-free wells. activation factor at 20 µM;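 active = activation factor of 2 or more at 20 µM, relative to plate controls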
Diaph act CS – activates diaphorase or chemically reduces, flagging diaphorase assay artifacts; Diaphorase/resazurin coupled assay, resorufin fluorescence, 16 min; active compounds read high; 1 = vehicle wells, 0 = NADH-free wells; activation factor at 20 µM; 190,000 tested, 0.005% active;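 active = diaphorase activity raised at least twofold by the compound at 20 µM; inactive = activation factor below 2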
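Assay system: Purified diaphorase enzyme from Clostridium kluyveri | Amount: Enzyme 0.07 U/mL final | Dosing: Compound 20 µM once, DMSO 1% | Timing: 16 min reaction at room temperature | Detection: Fluorescence, excitation 544 nm and emission 590 nm | Evaluation: Higher resorufin formation from activation or reduction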
TbHK1 inh – T. brucei hexokinase 1 inhibition; 220,000 tested, 0.11% active; inhibition, % at 10 µM; AID 1430; recombinant TbHK1, G6PDH-coupled NADH A340;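 active = inhibition of 50% or more in the single-dose primary screen; inactive = inhibition below 50%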
* hit, by the source's call; . = no result shown. Most compounds without a hit are left out; they make up all but 1.1% or so of the library.

SMILES | Diaphorase inh | PMI act satM6P | G6PDH counter | PMI activator | Diaph act CS | TbHK1 inh
COc1ccc(-c2nnn(CC(=O)NCc3ccccc3)n2)cc1OC | 17.3 | 1 | 2.7 | 1 | 0.8 | -0.4
CC1(C)N([O-])C2=C(c3ccccc3C2=O)[N+](=O)C1(C)C | 66.7* | 1 | 3.4 | 1 | 0.3 | -37.8
CCOCCCNC(=S)NCCNc1nc2ccc(C)cc2cc1C#N | 18.6 | 2* | -0.2 | 1.5 | 0.8 | -4.0
COc1cc(/C=C2\C(=O)NN(c3ccccc3)C2=O)cc([N+](=O)[O-])c1O | 29.9 | 1.1 | 0.6 | 1.2 | 0.7 | -1.1
CCn1c(C)nc2cc(C(=O)N/N=C/c3cccc(O)c3O)ccc21 | 72.4* | 0.3 | 48.9 | 0.3 | 0.3 | -5.8
Cc1sc2nc(CN3CCN(c4ccc(O)cc4)CC3)[nH]c(=O)c2c1C | . | . | . | . | . | -5.2
O=c1oc2c(O)c(O)cc3c(=O)oc4c(O)c(O)cc1c4c23 | 86.1* | 0.4 | 27.7 | 0.3 | 0.1 | 66.3*
COc1cc(/C=C2\C(=O)N(c3ccc(NC(C)=O)cc3)N=C2c2ccccc2)ccc1O | 28.6 | 0.7 | -3.0 | 0.9 | 0.7 | -32.8
Cc1ccc(N=Cc2c(O)[nH]c3ccccc23)c([N+](=O)[O-])c1 | 10.3 | 1 | 1.6 | 1 | 0.9 | -10.3
O=C1/C(=C\c2ccc(O)c(O)c2)C(c2ccccc2)=NN1c1ccccc1 | 64.6* | 0.8 | 17.2 | 0.6 | 0.4 | -3.0
Cc1cc2cc(CCNC(=O)C(=O)c3c[nH]c4ccccc34)c(=O)[nH]c2cc1C | 70.0* | 0.9 | 1.1 | 0.8 | 0.3 | -1.2
N#CC(c1nc2ccccc2nc1N1CCCC1)S(=O)(=O)c1ccccc1 (configuration not stated) | 53.2* | 1.1 | 28.9 | 0.9 | 0.5 | -1.7
C=CCC(CC(O)COCCC)C(=O)NNC(=S)Nc1ccccc1 (configuration not stated) | . | . | . | . | . | 9.6
CCCCc1ccc(-c2csc(/C(C#N)=C\c3ccc(C)o3)n2)cc1 | 26.2 | 0.9 | 1.0 | 0.9 | 0.7 | 10.7
O=[N+]([O-])c1ccccc1N/N=C\c1ccccc1Cl | 17.5 | 0.8 | -12.1 | 0.9 | 0.8 | -4.9
O=C(CSc1nc(O)cc(=O)[nH]1)N1c2ccccc2CCc2ccccc21 | . | . | . | . | . | -3.6
O=C(CSc1nc(-c2ccc(F)cc2)nc2c1Cc1ccccc1O2)Nc1ccc(C(=O)O)cc1 | 60.2* | 1 | -3.4 | 0.9 | 0.4 | 26.0
N=c1n(CC(=O)c2cccs2)c2ccccc2n1Cc1ccccc1 | . | . | . | . | . | 0.4
COC(=O)c1ccccc1N/C=C1\CCc2c(c(C)nn2-c2ccccn2)C1=O | 73.9* | 0.3 | 26.2 | 0.1 | 0.3 | -15.4
CC1(CCc2ccccc2)NC(=S)N(c2ccccc2)N1 (configuration not stated) | 9.3 | 2.8* | 10.4 | 1.5 | 0.9 | 30.9
COc1ccc(-c2csc(NC(=S)NC(=O)c3cccs3)n2)cc1Br | . | . | . | . | . | -12.0
COc1cc(C(Nc2ccccn2)c2ccc3ccc(C)nc3c2O)cc(OC)c1O (configuration not stated) | 62.8* | 0.4 | 60.6* | 0.6 | 0.4 | -3.8
O=C(O)CCCNc1cc(N2CCC3(CC2)OCCO3)c2noc3c2c1C(=O)c1ccccc1-3 | 50.1* | 0.5 | 38.7 | 0.8 | 0.5 | 1.5
COc1ccc(C(=O)CN2C(=O)NC(C)(c3ccccc3)C2=O)cc1OC (configuration not stated) | 13.2 | 1 | 2.4 | 0.9 | 0.9 | -6.0
COc1ccc(CN2CCCC(CNC(=O)c3ccc(F)cc3)C2)c(C)c1C (configuration not stated) | . | . | 15.1 | . | . | 13.7
SMILES | Diaphorase inh | PMI act satM6P | G6PDH counter | PMI activator | Diaph act CS | TbHK1 inh
O=C(Nc1ccccc1C(=O)NC(Cc1ccc(O)cc1)C(=O)O)c1ccccc1 (configuration not stated) | -0.2 | 1 | 0.9 | 1 | 1 | 7.2
C=CCN(CC=C)CCOc1cccc(Oc2ccccc2)c1 | 16.7 | 0.9 | 10.0 | 0.8 | 0.8 | 8.9
Cc1ccc(-c2cc(Cc3ccccc3)c(=O)[nH]n2)cc1 | . | . | . | . | . | -15.2
COCc1cc(C)nc2sc(C(=O)N3CCN(c4ccccc4)CC3)c(N)c12 | 21.9 | 0.9 | 8.5 | 1 | 0.8 | -8.1
O=Nc1ccc(O)c2ncccc12 | . | . | . | . | . | -11.1
CN(Cc1cc([N+](=O)[O-])c2cccnc2c1O)C1CCCCC1 | 21.6 | 0.5 | 20.5 | 0.8 | 0.8 | 2.6
COc1ccc2[nH]c(C(=O)Nc3ccc4c(c3)OCO4)cc2c1 | . | . | . | . | . | -15.0
COc1ccc(-n2c(O)c(/C=N/NS(=O)(=O)c3cccc([N+](=O)[O-])c3)c3ccccc3c2=O)cc1OC | 4.4 | 2.1* | 5.9 | 1.5 | 1 | -7.5
COc1ccc(OC)c(-c2c3cc(O)c(=O)cc-3oc3cc(O)c(O)cc23)c1 | 88.5* | 0.4 | 31.8 | 0.4 | 0.1 | 23.1
CCc1cccc(N(C(=O)c2csnn2)C(C(=O)NC(C)(C)C)c2ccccn2)c1 (configuration not stated) | . | . | 18.5 | . | . | -1.5
Cc1occc1-c1nnc(SCC(=O)Nc2ccccc2)n1CCc1ccccc1 | 18.4 | 0.9 | -13.1 | 0.8 | 0.8 | 6.8
COc1ccccc1NC(=O)Nc1nn(C)c2cccc(OC)c12 | . | . | . | . | . | -1.7
O=C1Nc2ccc3sc4ccccc4c3c2C1=O | . | . | . | . | . | -10.3
N=c1c(C(=O)NCc2ccco2)cc2c(=O)n3ccccc3nc2n1Cc1ccc(Cl)cc1 | 11.2 | 0.9 | -2.8 | 1.1 | 0.9 | 3.5
CC(C)n1c2ccccc2c2nnc(SCC(=O)OCN3C(=O)c4ccccc4C3=O)nc21 | 57.0* | 1 | -5.2 | 1 | 0.4 | -1.6
O=C(OCC(=O)N1CCN(c2ccccc2)CC1)c1cccc(Cl)c1 | 3.8 | 1.1 | 13.9 | 1.1 | 1 | 0.4
CC(C)Cc1c2c([nH]c(=S)c1C#N)CCCC2 | 16.5 | 2* | -3.1 | 1.6 | 0.8 | -4.1
O=C(O)c1ccc(/C=N/NC(=O)c2cc(-c3ccc4c5c(cccc35)CC4)n[nH]2)cc1 | 68.1* | 1 | 2.1 | 1 | 0.3 | -5.9
Cc1oc2c(c1C(=O)c1ccccc1)C(=O)C(=O)c1ccccc1-2 | 57.7* | 0.3 | 60.2* | 0.3 | 0.4 | 13.1
O=C(N/N=C/c1ccc(N2CCOCC2)cc1)c1ccc(O)cc1 | . | . | . | . | . | -91.8
COc1ccc(NC2=Nc3cccc4cccc2c34)cc1 | 8.7 | 0.9 | -18.3 | 0.8 | 0.9 | 11.0
O=C(Sc1nnnn1C1CCCCC1)c1cccs1 | 1.0 | 2.2* | 20.0 | 1.6 | 1 | -2.2
O=C(Cc1ccccc1)NC(NNc1ccccc1)(C(F)(F)F)C(F)(F)F | 10.6 | 2.5* | -0.2 | 1.7 | 0.9 | 2.4
CCCCCc1ccc(C(=O)CCCC)c(=S)[nH]1 | 57.1* | 1 | 4.2 | 1 | 0.4 | -5.4
